High-throughput results deposited in PubChem BioAssay by several laboratories.
Compounds with a hit are over-represented: about 1.5% of the library has one in this group of screens.
DNMT1 block – blocks human DNA methyltransferase DNMT1; AID 588458; hit rate 0.83% among 360,000; inhibition (reported as % activation of signal), % at 10 µM; DNMT1 molecular beacon, Hinp1I cleavage, fluorescence
Target sequence (P26358 504-1616 limits assumed): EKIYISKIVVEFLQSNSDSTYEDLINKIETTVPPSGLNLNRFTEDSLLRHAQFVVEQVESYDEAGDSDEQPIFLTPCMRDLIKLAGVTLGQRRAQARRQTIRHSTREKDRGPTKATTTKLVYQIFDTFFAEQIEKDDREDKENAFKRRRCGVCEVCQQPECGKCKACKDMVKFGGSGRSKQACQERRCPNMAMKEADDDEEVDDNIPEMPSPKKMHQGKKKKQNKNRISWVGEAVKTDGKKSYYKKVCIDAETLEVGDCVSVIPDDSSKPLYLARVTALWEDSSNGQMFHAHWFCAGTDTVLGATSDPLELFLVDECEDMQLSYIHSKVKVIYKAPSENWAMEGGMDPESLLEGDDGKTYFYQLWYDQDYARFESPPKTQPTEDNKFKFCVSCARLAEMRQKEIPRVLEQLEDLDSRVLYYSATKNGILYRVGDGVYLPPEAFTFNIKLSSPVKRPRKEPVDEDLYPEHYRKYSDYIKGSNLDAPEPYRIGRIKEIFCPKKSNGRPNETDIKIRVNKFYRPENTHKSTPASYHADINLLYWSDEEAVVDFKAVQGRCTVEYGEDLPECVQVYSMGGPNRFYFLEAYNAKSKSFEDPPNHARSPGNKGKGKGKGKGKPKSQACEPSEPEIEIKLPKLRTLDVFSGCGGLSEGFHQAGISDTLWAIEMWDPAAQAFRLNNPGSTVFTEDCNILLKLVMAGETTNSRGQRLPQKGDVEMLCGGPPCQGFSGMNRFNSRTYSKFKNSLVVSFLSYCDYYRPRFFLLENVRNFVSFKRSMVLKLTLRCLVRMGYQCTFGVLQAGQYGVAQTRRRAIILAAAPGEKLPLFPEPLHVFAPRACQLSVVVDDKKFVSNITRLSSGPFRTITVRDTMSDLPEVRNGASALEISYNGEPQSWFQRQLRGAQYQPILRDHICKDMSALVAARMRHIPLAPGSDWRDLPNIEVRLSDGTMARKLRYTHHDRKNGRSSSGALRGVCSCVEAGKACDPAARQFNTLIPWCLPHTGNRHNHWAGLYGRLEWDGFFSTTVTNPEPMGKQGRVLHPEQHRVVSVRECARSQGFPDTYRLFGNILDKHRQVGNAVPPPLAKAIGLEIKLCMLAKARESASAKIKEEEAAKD
NS3 helicase inh – inhibitors of Hepatitis C virus NS3 helicase; NS3 helicase DNA unwinding, Cy5 molecular beacon fluorescence; inhibition, % at 10.9 µM; hit rate 0.56% among 290,000; AID 1800;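 active = inhibition above the mean of all tested compounds plus 3 SD, set per campaign, cut at about 35% in these data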
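Assay system – hepatitis C virus NS3 helicase domain fragment enzyme · Buffer or medium – MOPS pH 6.5, MgCl2, DTT, Tween20, BSA · Reagent – Cy5/quencher beacon DNA duplex and ATP to start · Compound – single 10.9 µM dose · Timing – 1 h at 25 °C · Technique – Cy5 beacon fluorescence read at start and 1 h · Measure – % inhibition of unwinding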
NSD2 inh – blocks human histone methyltransferase NSD2 | NSD2 peptide methylation, AlphaScreen, 120 min | inhibition, % at 12.5 µM | hit rate 0.54% among 310,000 | AID 743445
Casp6 inh – blocks human caspase-6 cleavage activity | P55212 | purified caspase-6, Z-VEID-R110 cleavage fluorescence | inhibition, % at 12.5 µM | hit rate 0.53% among 350,000 | AID 686996;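 active = mean inhibition across replicates at least about 35%, with every replicate also reaching that limit, limit read from the data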
AlphaScreen art – AlphaScreen assay artifact in NSD2 counter-screen. hit rate 9.4% among 1,500. AlphaScreen artifact counterscreen, preloaded methylated H4 peptide. shares compounds with NSD2 inh. AC35, µM (highest dose often 10 µM); call rule not given here
A number is an active result; i = inactive; nt = not tested or not shown. Rule as the data show it, unless noted: active = inhibition above about 50%; inactive = the rest.

SMILES | DNMT1 block | NS3 helicase inh | NSD2 inh | Casp6 inh | AlphaScreen art
C[C@H](CO)N1C[C@H](C)[C@@H](CN(C)C(=O)NC2CCCCC2)OCCCC[C@H](C)Oc2ccc(NS(=O)(=O)c3ccc(Cl)cc3)cc2C1=O | nt | nt | nt | i | nt
CC(=O)Nc1cccc(C(=O)OCc2ccccc2)c1 | i | i | 56.5 | nt | i
CN(C)CCC(=O)c1ccc(F)cc1 | i | i | i | i | nt
COc1cccc(C#Cc2ccc([C@H]3[C@@H](CO)N(C(=O)C4CCCCC4)[C@H]3C#N)cc2)c1 | nt | nt | nt | i | nt
O=C(C[C@H]1CC[C@H](NC(=O)C2CCOCC2)[C@@H](CO)O1)NCC1CC1 | nt | nt | nt | i | nt
CCC1(c2ccc(F)cc2)NC(=O)N(CC(=O)N(CCC#N)c2ccccc2)C1=O (stereo not drawn) | i | i | 60.4 | i | i
CC1(C)NC(=O)N(CCOCCOc2c(Cl)cc(Cl)cc2Cl)C1=O | i | i | 124.9 | nt | i
COc1ccc(CN(C)C[C@@H]2OCCCC[C@@H](C)Oc3ccc(NC(=O)Nc4c(C)noc4C)cc3C(=O)N([C@@H](C)CO)C[C@H]2C)cc1 | nt | nt | nt | i | nt
CC1CCCC(C)N1C(=O)COC(=O)c1ccc([N+](=O)[O-])o1 (stereo not drawn) | i | nt | 68.6 | i | i
CCc1nc2ccc(C)cc2c(C(=O)NC2CCCCC2C)c1C (stereo not drawn) | i | i | 75.0 | nt | i
CCCCC(CCC(=O)O)(C(=O)OCC)c1csc(Nc2ccccc2)n1 (stereo not drawn) | i | i | i | nt | nt
N#CC1C(=O)Nc2cccnc21 (stereo not drawn) | i | nt | 121 | 59 | i
CCC(=O)N1CC(=O)N2[C@H](C1)[C@H](c1ccc(-c3cccnc3)cc1)[C@@H]2CO | nt | nt | nt | i | nt
CO[C@H]1O[C@H](CO)[C@@H](OC(=O)Nc2ccccc2)[C@H](OC(=O)Nc2ccccc2)[C@H]1OC(=O)Nc1ccccc1 | nt | nt | nt | i | nt
Cc1cc([N+](=O)[O-])cc2c1NC(c1ccccn1)C1CC=CC21 (stereo not drawn) | i | i | i | i | nt
CCN(CC)CCC(=O)c1ccc(F)cc1 | i | i | 59.5 | i | i
CN1C(=O)c2cc(NC(=O)NCc3ccccc3)ccc2OC[C@H]2O[C@@H](CC(=O)O)CC[C@@H]21 | nt | nt | nt | i | nt
Cc1nn2c3ccccc3n(CCN3CCCCC3)c2nc1=O | i | i | 110.1 | nt | i
Cc1cc(C)cc(NC(=O)C2C3C=CC4(O3)C2C(=O)N(CCCN2CCCC2)C4C(=O)NC2CCCC(C)C2C)c1 (stereo not drawn) | i | i | 50.3 | i | i
COc1cccc(/C(O)=C2\C(=O)C(=O)N(c3ccccn3)C2c2ccccc2OC)c1 (stereo not drawn) | i | i | i | nt | nt
Cc1ccc(NC(=O)CSC2=C(C#N)C(c3ccco3)CC(=O)N2)cc1 (stereo not drawn) | i | i | i | nt | nt
CCCCn1c(NC(=O)c2ccccc2)c(C#N)c2nc3ccccc3nc21 | 76.3 | 39.8 | 162.2 | nt | i
CC(=O)N1CCn2c3c(c(=O)c4cc(C)ccc42)CCC31 (stereo not drawn) | i | i | 96.5 | nt | i
C[C@H]1CN([C@@H](C)CO)C(=O)c2cc(C#CCN(C)C)cnc2O[C@@H]1CN(C)C(=O)Nc1cccc(F)c1 | nt | nt | nt | i | nt
Nc1ccccc1Sc1ccccc1[N+](=O)[O-] | i | i | i | nt | nt
SMILES | DNMT1 block | NS3 helicase inh | NSD2 inh | Casp6 inh | AlphaScreen art
CN1C(=O)c2cc(NC(=O)c3cccc(C(F)(F)F)c3)ccc2OC[C@@H]2O[C@H](CC(=O)O)CC[C@@H]21 | nt | nt | nt | i | nt
CCCC#Cc1ccc2c(c1)O[C@@H](CN(C)C(=O)Nc1ccccc1F)[C@H](C)CN([C@@H](C)CO)S2(=O)=O | nt | nt | nt | i | nt
O=[N+]([O-])c1ccc(N/N=C/c2cccs2)nc1 | i | nt | 52 | i | i
CCN(CC)CCCN(Cc1cc2cc3c(cc2[nH]c1=O)OCO3)C(=S)NCCCN(C)C | i | i | 79.8 | i | i
N#Cc1cc2ccc(N3CCOCC3)cc2cc1C#N | i | i | 119.6 | 64.2 | i
O=C(Nc1cccc(F)c1)N1CC(=O)N2[C@H](CO)[C@@H](c3ccc(-c4ccccc4)cc3)[C@@H]2C1 | nt | nt | nt | i | nt
COc1ccc(C(=O)N(Cc2cccs2)C2CCS(=O)(=O)C2)cc1 (stereo not drawn) | i | i | 100.2 | i | i
Oc1ccc(C=Nc2ccc(N3CCOCC3)cc2)c(O)c1 | i | i | i | nt | nt
O=C(C1CC1)N1CC2(C1)[C@H](c1ccccc1)[C@H](CO)N2Cc1nccs1 | nt | nt | nt | i | nt
Cn1c(N2CCCC2)nc2c1c(=O)n(Cc1ccc(Cl)cc1)c(=O)n2C | i | i | 105 | nt | i
CN(C)CC(=O)Nc1ccc2c(c1)[C@@H]1C[C@@H](CC(=O)N3CCc4ccccc4C3)O[C@@H](CO)[C@@H]1O2 | nt | nt | nt | i | nt
O=c1nc2ccc(Cl)cn2c2ccc(S(=O)(=O)N3CCOCC3)cc12 | i | i | i | i | nt
COCCCNC1=C(Cl)C(=O)c2ccccc2C1=O | i | i | 68 | i | i
O=C(Cc1cccc2ccccc12)Nc1ccccc1F | nt | nt | i | nt | nt
CO[C@@H]1CN(C)C(=O)c2cc(NC(C)=O)ccc2OC[C@@H](C)N(C(=O)CC2CC2)C[C@H]1C | nt | nt | nt | i | nt
CN1C(=O)/C(=C/c2ccc(-c3ccccc3[N+](=O)[O-])o2)SC1=Nc1ccc(Cl)c(C(=O)O)c1 | i | i | 116.8 | nt | i
C[C@H](CO)N1C[C@H](C)[C@@H](CN(C)C(=O)Nc2cccc(F)c2)Oc2ncc(C3=CCCCC3)cc2C1=O | nt | nt | nt | i | nt
O=C1c2ccccc2C(=O)N1CCC(c1ccc(F)cc1)c1ccco1 (stereo not drawn) | i | i | 118.9 | nt | i
C[C@H](O)C#Cc1cnc2c(c1)C(=O)N([C@H](C)CO)C[C@@H](C)[C@@H](CN(C)CC1CCOCC1)O2 | nt | nt | nt | i | nt
CCOc1ccc(NC(=O)CN(c2cccc(C(F)(F)F)c2)S(C)(=O)=O)cc1 | i | i | 113.0 | nt | i
C/C(=N\NC(=O)CSc1nc2ccccc2o1)c1ccc(O)cc1 | i | i | 51.2 | i | i
CN1CCN(c2ccc(S(=O)(=O)N3CCOCC3)cc2NC(=O)COc2ccc(F)cc2Cl)CC1 | i | i | 184.8 | i | i
